{"source": "ChEMBL document CHEMBL3526029", "about": "“Disposition and metabolism of GSK2251052 in humans: a novel boron-containing antibiotic” (Drug Metab Dispos, 2013)", "key": {"[1]": {"experiment": "Drug recovery in healthy human urine at 1500 mg, iv infusion for 1 hr as single dose after 144 hrs", "type": "ADME, organism-based", "conditions": "read-out: Drug recovery"}, "[2]": {"tested_on": "Homo sapiens", "experiment": "Toxicity in healthy human assessed as serious adverse events at 1500 mg, iv infusion for 1 hr as single dose", "type": "organism-based", "conditions": "in vivo", "how_it_was_run": "(§1)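 Single-center, open-label phase I study in six healthy adult males, fasted ≥10 h. Each got one 1500 mg [14C]GSK2251052 dose as a constant-rate 1-h IV infusion. Safety was monitored throughout, with follow-up for at least 336 h after dosing.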"}, "[3]": {"experiment": "Total drug recovery in healthy human at 1500 mg, iv infusion for 1 hr as single dose after 312 hrs", "type": "ADME, organism-based", "conditions": "in vivo, read-out: Drug recovery", "how_it_was_run": "(§2)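 Six healthy adult males, fasted ≥10 h, got one 1500 mg [14C]GSK2251052 dose ([…], 0.56 MBq) as a constant-rate 1-h IV infusion in 0.9% NaCl. Urine was collected at 0–6, 6–12 and 12–24 h, then in 24-h blocks to 336 h; feces in 24-h blocks. Urine was counted directly by LSC; feces were homogenized and combusted in duplicate before LSC. Cumulative recovery is given as mean % of dose.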"}, "[4]": {"experiment": "Total drug recovery in healthy human at 1500 mg, iv infusion for 1 hr as single dose after 336 hrs", "type": "ADME, organism-based", "conditions": "in vivo, read-out: Drug recovery", "how_it_was_run": "as §2"}, "[5]": {"tested_on": "Plasma", "experiment": "Half life in healthy human plasma assessed as radioactivity at 1500 mg, iv infusion for 1 hr as single dose", "type": "ADME, organism-based", "conditions": "in vivo", "how_it_was_run": "(§3)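 Healthy men got a single 1500 mg [14C] dose by 1 h i.v. infusion. K2EDTA blood was sampled up to 336 h. Radioactivity in blood and plasma was measured by LSC, with AMS for plasma below LLQ. Parent and M3 were measured by LC/MS/MS (5–10,000 ng/ml range). Noncompartmental analysis used actual times, with t1/2 = ln2/λz and Tmax observed directly, timed from infusion start.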"}, "[6]": {"experiment": "Total drug recovery in healthy human at 1500 mg, iv infusion for 1 hr as single dose after 240 hrs", "type": "ADME, organism-based", "conditions": "in vivo, read-out: Drug recovery", "how_it_was_run": "as §2"}, "[7]": {"experiment": "Total drug recovery in healthy human at 1500 mg, iv infusion for 1 hr as single dose after 264 hrs", "type": "ADME, organism-based", "conditions": "in vivo, read-out: Drug recovery", "how_it_was_run": "as §2"}, "[8]": {"experiment": "Drug recovery in healthy human feces at 1500 mg, iv infusion for 1 hr as single dose after 336 hrs", "type": "ADME, organism-based", "conditions": "read-out: Drug recovery"}, "[9]": {"tested_on": "Plasma", "experiment": "Tmax in healthy human plasma assessed as radioactivity at 1500 mg, iv infusion for 1 hr as single dose", "type": "ADME, organism-based", "conditions": "in vivo", "how_it_was_run": "as §3"}, "[10]": {"experiment": "Drug recovery in healthy human urine at 1500 mg, iv infusion for 1 hr as single dose after 264 hrs", "type": "ADME, organism-based", "conditions": "read-out: Drug recovery"}, "[11]": {"experiment": "Drug recovery in healthy human urine assessed as total radioactivity at 1500 mg, iv infusion for 1 hr as single dose after 120 to 336 hrs by HPLC method", "type": "ADME, organism-based", "conditions": "in vivo, in the assay text read “0 to 120 hrs” for “120 to 336 hrs”", "how_it_was_run": "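Urine pooled by weight per subject over 0–120 h; 120–336 h pools from all subjects combined into one composite. Centrifuged at ~21,000g, then supernatant profiled by HPLC (Atlantis T3, ammonium acetate pH 4.5/methanol, 30°C) with radiochemical detection plus MS identification. Results are % of dose, corrected for centrifugation recovery measured by triplicate LSC.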"}, "[12]": {"experiment": "Drug recovery in healthy human feces at 1500 mg, iv infusion for 1 hr as single dose after 288 hrs", "type": "ADME, organism-based", "conditions": "faeces, read-out: Drug recovery"}, "[13]": {"tested_on": "Liver cytosol", "experiment": "Drug metabolism in human liver cytosol assessed as (S)-3-(3-(aminomethyl)-1-hydroxy-1,3-dihydrobenzo[c][1,2]oxaborol-7-yloxy)propanoicacid formation at 50 to 500 uM after 3 hrs by liquid scintillation counting in presence of NAD+", "type": "ADME", "how_it_was_run": "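[14C]GSK2251052 was incubated in triplicate for 1 or 3 h at 37°C with 4 mg/ml S9 (monkey liver, lung or kidney; human liver), liver cytosol or liver microsomes and 7.5 mM NAD+. Buffer was pyrophosphate at pH 7.4, 8.4 or 8.8. Controls lacked cofactor or enzyme. Reactions were quenched with acetonitrile, counted by LSC, and pooled for radio-HPLC.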"}, "[14]": {"experiment": "Drug metabolism in healthy human urine assessed as (S)-3-(3-(acetamidomethyl)-1-hydroxy-1,3-dihydrobenzo[c][1,2]oxaborol-7-yloxy)propanoicacid formation at 1500 mg, iv infusion for 1 hr as single dose by mass spectrometry", "type": "ADME, organism-based", "conditions": "in vivo", "how_it_was_run": "(§4)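 Urine was collected through 336 h after a 1500 mg [14C] i.v. 1-h infusion to six men. Samples were pooled by weight (0–120 h per subject; 120–336 h composite) and centrifuged. Profiling used HPLC (Atlantis T3, ammonium acetate pH 4.5/methanol, 30°C) with fraction radioactivity counting. Identity came from Orbitrap positive-ion accurate mass. Values were given as % dose, corrected for recovery.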"}, "[15]": {"experiment": "Total drug recovery in healthy human at 1500 mg, iv infusion for 1 hr as single dose after 144 hrs", "type": "ADME, organism-based", "conditions": "in vivo, read-out: Drug recovery"}, "[16]": {"tested_on": "Homo sapiens", "experiment": "Toxicity in healthy human assessed as mortality at 1500 mg, iv infusion for 1 hr as single dose", "type": "organism-based", "conditions": "in vivo", "how_it_was_run": "as §1"}, "[17]": {"experiment": "Total drug recovery in healthy human at 1500 mg, iv infusion for 1 hr as single dose after 168 hrs", "type": "ADME, organism-based", "conditions": "in vivo, read-out: Drug recovery"}, "[18]": {"tested_on": "Plasma", "experiment": "AUC (0 to infinity) in healthy human plasma assessed as radioactivity at 1500 mg, iv infusion for 1 hr as single dose", "type": "ADME, organism-based", "parameters": "dose 1500 mg, time infinity, route intravenous", "conditions": "in vivo", "how_it_was_run": "(§5)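 Six fasted healthy men received 1500 mg [14C]GSK2251052 as a 1-h i.v. infusion. Blood and plasma were sampled from predose to 336 h after infusion start. Radioactivity was counted by LSC; plasma below 870 ng eq/ml was reanalysed by accelerator MS, with predose background subtracted. Noncompartmental analysis used actual sampling times, linear-up/log-down trapezoids and CL = dose/AUC(0-∞).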"}, "[19]": {"experiment": "Drug recovery in healthy human feces at 1500 mg, iv infusion for 1 hr as single dose after 120 hrs", "type": "ADME, organism-based", "conditions": "read-out: Drug recovery", "how_it_was_run": "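Feces were collected at 24-h intervals through 336 h after a 1500 mg [14C] i.v. 1-h infusion. Samples were homogenised with water and duplicate aliquots combusted for LSC. For profiling, 0–120 h pools were extracted twice with acetonitrile:methanol:water:formic acid, reconstituted, and analysed by radio-HPLC. Values were reported as % dose.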"}, "[20]": {"experiment": "Drug metabolism in healthy human urine assessed as 3-(3-(2-amino-1-hydroxyethyl)-2-hydroxyphenoxy)propanoic acid formation at 1500 mg, iv infusion for 1 hr as single dose by mass spectrometry", "type": "ADME, organism-based", "conditions": "in vivo", "how_it_was_run": "as §4"}, "[21]": {"tested_on": "Blood", "experiment": "Cmax in healthy human whole blood assessed as radioactivity at 1500 mg, iv infusion for 1 hr as single dose", "type": "ADME, organism-based", "parameters": "dose 1500 mg, route intravenous", "conditions": "in vivo", "how_it_was_run": "as §5"}, "[22]": {"experiment": "Drug recovery in healthy human feces at 1500 mg, iv infusion for 1 hr as single dose after 312 hrs", "type": "ADME, organism-based", "conditions": "read-out: Drug recovery"}, "[23]": {"tested_on": "Blood", "experiment": "Tmax in healthy human whole blood assessed as radioactivity at 1500 mg, iv infusion for 1 hr as single dose", "type": "ADME, organism-based", "conditions": "in vivo", "how_it_was_run": "as §3"}, "[24]": {"tested_on": "Blood", "experiment": "Half life in healthy human whole blood assessed as radioactivity at 1500 mg, iv infusion for 1 hr as single dose", "type": "ADME, organism-based", "conditions": "in vivo", "how_it_was_run": "as §3"}, "[25]": {"experiment": "Drug recovery in healthy human urine at 1500 mg, iv infusion for 1 hr as single dose after 312 hrs", "type": "ADME, organism-based", "conditions": "read-out: Drug recovery"}, "[26]": {"experiment": "Drug recovery in healthy human feces at 1500 mg, iv infusion for 1 hr as single dose after 264 hrs", "type": "ADME, organism-based", "conditions": "faeces, read-out: Drug recovery"}}, "data": [{"smiles": "Cl.N[14CH2][C@H]1OB(O)c2c(OCCCO)cccc21", "values": [{"measurement": "dose excreted at 144 h", "setting": "[1]", "result": 85.1, "unit": "%"}, {"measurement": "Activity", "setting": "[2]", "result": "Non-toxic"}, {"measurement": "dose excreted at 312 h", "setting": "[3]", "result": 97.8, "unit": "%"}, {"measurement": "dose excreted at 336 h", "setting": "[4]", "result": 98.2, "unit": "%"}, {"measurement": "t1/2", "setting": "[5]", "result": 96, "unit": "h"}, {"measurement": "dose excreted at 240 h", "setting": "[6]", "result": 96.4, "unit": "%"}, {"measurement": "dose excreted at 264 h", "setting": "[7]", "result": 97, "unit": "%"}, {"measurement": "dose excreted at 336 h", "setting": "[8]", "result": 7.6, "unit": "%"}, {"measurement": "Tmax", "setting": "[9]", "result": 55, "unit": "min"}, {"measurement": "dose excreted at 264 h", "setting": "[10]", "result": 89.3, "unit": "%"}, {"measurement": "Drug recovery", "setting": "[11]", "result": 83.1, "unit": "%"}, {"measurement": "dose excreted at 288 h", "setting": "[12]", "result": 7.6, "unit": "%"}, {"measurement": "Drug metabolism", "setting": "[13]", "result": "metabolite_not_detected"}, {"measurement": "Drug recovery", "setting": "[14]", "result": "metabolite_detected"}, {"measurement": "dose excreted at 144 h", "setting": "[15]", "result": 92.6, "unit": "%"}, {"measurement": "Activity", "setting": "[16]", "result": "Non-toxic"}, {"measurement": "dose excreted at 168 h", "setting": "[17]", "result": 94, "unit": "%"}, {"measurement": "AUC", "setting": "[18]", "result": 195, "unit": "µg·h/mL"}, {"measurement": "dose excreted at 120 h", "setting": "[19]", "result": 7.3, "unit": "%"}, {"measurement": "Drug recovery", "setting": "[20]", "result": "metabolite_detected"}, {"measurement": "Cmax", "setting": "[21]", "result": 43.7, "unit": "µg/mL"}, {"measurement": "dose excreted at 312 h", "setting": "[22]", "result": 7.6, "unit": "%"}, {"measurement": "Tmax", "setting": "[23]", "result": 55, "unit": "min"}, {"measurement": "t1/2", "setting": "[24]", "result": 14.3, "unit": "h"}, {"measurement": "dose excreted at 312 h", "setting": "[25]", "result": 90.2, "unit": "%"}, {"measurement": "dose excreted at 264 h", "setting": "[26]", "result": 7.6, "unit": "%"}]}]}
